ChEMBL document CHEMBL3992534, “Design, Synthesis, and Biological Evaluation of Novel, Non-Brain-Penetrant, Hybrid Cannabinoid CB1R Inverse Agonist/Inducible Nitric Oxide Synthase (iNOS) Inhibitors for the Treatment of Liver Fibrosis” (J Med Chem, 2017)

Columns and labels:
Cannabinoid receptor 2 = Cannabinoid receptor 2 (Mus musculus, UniProt P47936); assay: Displacement of [3H]CP55940 from mouse CB2R expressed in CHOK1 cell membranes
Procedure, shortened: (§1)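 Displacement binding isotherms with [3H]-CP55940 as labeled ligand on plasma membranes from CHO-K1 cells expressing CB1R or CB2R. Ki was calculated by the Cheng-Prusoff equation. Values are mean ± SEM of 3 independent experiments, each run in triplicate.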

Cannabinoid receptor 1 [1] = molecular target: T1, Cannabinoid receptor 1 (Mus musculus, UniProt P47746); assay: Inverse agonist at mouse brain CB1R expressed in CHOK1 cell membranes assessed as inhibition of CP55940-stimulated [35S]GTP-gammaS binding measured after 60 mins by scintillation spectrometry
Cannabinoid receptor 1 [2] = molecular target: T1, Cannabinoid receptor 1; assay: Displacement of [3H]CP55940 from mouse brain CB1R expressed in CHOK1 cell membranes; procedure, shortened: as §1

Sequence of Cannabinoid receptor 2 (P47936 whole entry): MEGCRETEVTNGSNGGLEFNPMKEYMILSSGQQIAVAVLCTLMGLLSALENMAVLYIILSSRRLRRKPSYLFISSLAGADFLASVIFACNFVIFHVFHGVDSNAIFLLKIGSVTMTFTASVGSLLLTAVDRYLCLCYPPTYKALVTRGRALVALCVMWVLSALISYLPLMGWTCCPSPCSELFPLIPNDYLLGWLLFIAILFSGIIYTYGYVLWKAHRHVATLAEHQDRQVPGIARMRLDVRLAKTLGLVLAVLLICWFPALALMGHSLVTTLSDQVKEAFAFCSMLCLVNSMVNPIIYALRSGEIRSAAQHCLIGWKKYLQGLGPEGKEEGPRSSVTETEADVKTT
T1 sequence (P47746 whole entry): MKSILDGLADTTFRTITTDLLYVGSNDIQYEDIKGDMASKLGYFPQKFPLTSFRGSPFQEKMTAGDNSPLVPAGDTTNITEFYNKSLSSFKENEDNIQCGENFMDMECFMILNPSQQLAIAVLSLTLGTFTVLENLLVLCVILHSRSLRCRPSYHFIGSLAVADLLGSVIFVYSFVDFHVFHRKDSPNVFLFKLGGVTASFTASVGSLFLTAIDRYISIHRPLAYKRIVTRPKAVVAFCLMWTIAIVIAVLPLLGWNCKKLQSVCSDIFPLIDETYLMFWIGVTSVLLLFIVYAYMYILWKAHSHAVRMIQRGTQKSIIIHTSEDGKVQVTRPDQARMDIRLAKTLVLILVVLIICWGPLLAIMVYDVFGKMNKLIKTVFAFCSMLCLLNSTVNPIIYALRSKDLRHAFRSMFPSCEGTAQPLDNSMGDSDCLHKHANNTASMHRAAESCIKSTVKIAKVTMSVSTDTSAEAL

| Ki (Cannabinoid receptor 2) [nM] | IC50 (Cannabinoid receptor 1 [1]) [nM] | Ki (Cannabinoid receptor 1 [2]) [nM] | Structure (SMILES) |
| --- | --- | --- | --- |
| > 1000 | – | – | N/C(=N/C(=N\S(=O)(=O)c1ccc(Cl)cc1)N1CC(c2ccccc2)C(c2ccc(Cl)cc2)=N1)c1ccc(Br)cc1 (stereo not given) |
| > 1000 | 97 | 63 | CS/C(N)=N\C(=N/S(=O)(=O)c1ccc(C(F)(F)F)cc1)N1CC(c2ccccc2)C(c2ccc(Cl)cc2)=N1 (stereo not given) |
| > 1000 | 90 | 10 | C/C(N)=N\C(=N/S(=O)(=O)c1ccc(C(C)C)cc1)N1CC(c2ccccc2)C(c2ccc(Cl)cc2)=N1 (stereo not given) |
| > 1000 | 118 | – | C/C(N)=N\C(=N/S(=O)(=O)c1ccc2ccccc2c1)N1CC(c2ccccc2)C(c2ccc(Cl)cc2)=N1 (stereo not given) |
| > 1000 | 395 | – | CC(C)S/C(N)=N\C(=N/S(=O)(=O)c1ccc(Cl)cc1)N1CC(c2ccccc2)C(c2ccc(Cl)cc2)=N1 (stereo not given) |
| > 1000 | 30 | – | C/C(N)=N\C(=N/S(=O)(=O)c1ccc(C(C)(C)C)cc1)N1CC(c2ccccc2)C(c2ccc(Cl)cc2)=N1 (stereo not given) |
| > 1000 | 226 | – | N/C(=N/C(=N\S(=O)(=O)c1ccc(Cl)cc1)N1CC(c2ccccc2)C(c2ccc(Cl)cc2)=N1)C12CC3CC(CC(C3)C1)C2 (stereo not given) |
| > 1000 | 125 | – | N/C(COc1ccccc1)=N/C(=N\S(=O)(=O)c1ccc(Cl)cc1)N1CC(c2ccccc2)C(c2ccc(Cl)cc2)=N1 (stereo not given) |
| > 1000 | > 1000 | – | CC(C)/C(N)=N\C(=N/S(=O)(=O)c1ccc(Cl)cc1)N1CC(c2ccccc2)C(c2ccc(Cl)cc2)=N1 (stereo not given) |
| 173 | 116 | – | N/C(=N/C(=N\S(=O)(=O)c1ccc(Cl)cc1)N1CC(c2ccccc2)C(c2ccc(Cl)cc2)=N1)c1ccc(F)cc1 (stereo not given) |
| 107 | 72 | – | N/C(=N/C(=N\S(=O)(=O)c1ccc(Cl)cc1)N1CC(c2ccccc2)C(c2ccc(Cl)cc2)=N1)c1ccccc1F (stereo not given) |
| > 1000 | 241 | – | N/C(=N/C(=N\S(=O)(=O)c1ccc(Cl)cc1)N1CC(c2ccccc2)C(c2ccc(Cl)cc2)=N1)C1CC1 (stereo not given) |
| > 1000 | 2640 | – | N/C(=N/C(=N\S(=O)(=O)c1ccc(Cl)cc1)N1CC(c2ccccc2)C(c2ccc(Cl)cc2)=N1)SCCCc1ccccc1 (stereo not given) |
| > 1000 | 534 | – | CCS/C(N)=N\C(=N/S(=O)(=O)c1ccc(Cl)cc1)N1CC(c2ccccc2)C(c2ccc(Cl)cc2)=N1 (stereo not given) |
| 161 | 33 | – | COc1cccc(/C(N)=N\C(=N/S(=O)(=O)c2ccc(Cl)cc2)N2CC(c3ccccc3)C(c3ccc(Cl)cc3)=N2)c1 (stereo not given) |
| > 1000 | 33 | 26 | N/C(=N/C(=N\S(=O)(=O)c1ccc(Cl)cc1)N1CC(c2ccccc2)C(c2ccc(Cl)cc2)=N1)c1ccccn1 (stereo not given) |
| > 1000 | 686 | – | C/C(N)=N\C(=N/S(=O)(=O)c1ccc(F)cc1)N1CC(c2ccccc2)C(c2ccc(Cl)cc2)=N1 (stereo not given) |

| Ki (Cannabinoid receptor 2) [nM] | IC50 (Cannabinoid receptor 1 [1]) [nM] | Ki (Cannabinoid receptor 1 [2]) [nM] | Structure (SMILES) |
| --- | --- | --- | --- |
| 1000 | 117 | – | N/C(=N/C(=N\S(=O)(=O)c1ccc(Cl)cc1)N1CC(c2ccccc2)C(c2ccc(Cl)cc2)=N1)c1ccccc1 (stereo not given) |
| > 1000 | 65 | 10 | CS/C(N)=N\C(=N/S(=O)(=O)c1ccc(I)cc1)N1CC(c2ccccc2)C(c2ccc(Cl)cc2)=N1 (stereo not given) |
| 158 | 18 | 10 | N/C(=N/C(=N\S(=O)(=O)c1ccc(Cl)cc1)N1CC(c2ccccc2)C(c2ccc(Cl)cc2)=N1)c1ccc(Cl)cc1 (stereo not given) |
| 250 | 292 | – | N/C(=N/C(=N\S(=O)(=O)c1ccc(Cl)cc1)N1CC(c2ccccc2)C(c2ccc(Cl)cc2)=N1)c1cccc(Br)c1 (stereo not given) |
| > 1000 | 40 | 5.7 | C/C(N)=N\C(=N/S(=O)(=O)c1ccc(C(F)(F)F)cc1)N1CC(c2ccccc2)C(c2ccc(Cl)cc2)=N1 (stereo not given) |
| > 1000 | 182 | – | CC(C)(C)/C(N)=N\C(=N/S(=O)(=O)c1ccc(Cl)cc1)N1CC(c2ccccc2)C(c2ccc(Cl)cc2)=N1 (stereo not given) |
| > 1000 | 213 | – | N/C(=N/C(=N\S(=O)(=O)c1ccc(Cl)cc1)N1CC(c2ccccc2)C(c2ccc(Cl)cc2)=N1)SCc1ccccc1 (stereo not given) |
| > 1000 | – | – | CS/C(N)=N\C(=N/S(=O)(=O)c1ccc(Cl)cc1)N1CC(c2ccccc2)C(c2ccc(Cl)cc2)=N1 (stereo not given) |
| > 1000 | 70 | – | COc1ccc(S(=O)(=O)/N=C(\N=C(/C)N)N2CC(c3ccccc3)C(c3ccc(Cl)cc3)=N2)cc1 (stereo not given) |
| > 1000 | 101 | – | N/C(=N/C(=N\S(=O)(=O)c1ccc(Cl)cc1)N1CC(c2ccccc2)C(c2ccc(Cl)cc2)=N1)c1cccs1 (stereo not given) |
| > 1000 | 441 | – | N/C(=N/C(=N\S(=O)(=O)c1ccc(Cl)cc1)N1CC(c2ccccc2)C(c2ccc(Cl)cc2)=N1)SCCc1ccccc1 (stereo not given) |
| > 1000 | 2040 | – | C/C(N)=N\C(=N/S(=O)(=O)c1ccccc1)N1CC(c2ccccc2)C(c2ccc(Cl)cc2)=N1 (stereo not given) |
| > 1000 | 2670 | 29 | CS/C(N)=N\C(=N/S(=O)(=O)c1ccc2ccccc2c1)N1CC(c2ccccc2)C(c2ccc(Cl)cc2)=N1 (stereo not given) |
| > 1000 | 603 | – | N/C(=N/C(=N\S(=O)(=O)c1ccc(Cl)cc1)N1CC(c2ccccc2)C(c2ccc(Cl)cc2)=N1)c1ccncc1 (stereo not given) |
| 106 | 22 | – | N/C(=N/C(=N\S(=O)(=O)c1ccc(Cl)cc1)N1CC(c2ccccc2)C(c2ccc(Cl)cc2)=N1)c1ccc(F)cc1F (stereo not given) |
| > 1000 | – | – | C/C(N)=N\C(=N/S(=O)(=O)c1ccc(Cl)cc1)N1CC(c2ccccc2)C(c2ccc(Cl)cc2)=N1 (stereo not given) |
| > 1000 | 76 | – | C/C(N)=N\C(=N/S(=O)(=O)c1ccc(OC(F)(F)F)cc1)N1CC(c2ccccc2)C(c2ccc(Cl)cc2)=N1 (stereo not given) |

| Structure (SMILES) | Ki (Cannabinoid receptor 2) [nM] | IC50 (Cannabinoid receptor 1 [1]) [nM] | Ki (Cannabinoid receptor 1 [2]) [nM] |
| --- | --- | --- | --- |
| C/C(N)=N\C(=N/S(=O)(=O)c1ccc(C)cc1)N1CC(c2ccccc2)C(c2ccc(Cl)cc2)=N1 (stereo not given) | > 1000 | 113 | – |
| CNC(=NS(=O)(=O)c1ccc(Cl)cc1)N1CC(c2ccccc2)C(c2ccc(Cl)cc2)=N1 (stereo not drawn) [RAC-IBIPINABANT] | – | 76 | 8.1 |
| C/C(N)=N\C(=N/S(=O)(=O)c1ccc(Br)cc1)N1CC(c2ccccc2)C(c2ccc(Cl)cc2)=N1 (stereo not given) | > 1000 | 19 | – |
| C/C(N)=N\C(=N/S(=O)(=O)c1ccc(I)cc1)N1CC(c2ccccc2)C(c2ccc(Cl)cc2)=N1 (stereo not given) | > 1000 | 65 | – |
